The text below walks through data of ChEMBL document CHEMBL2401654, “Synthesis, characterization, and biological assessment of the four stereoisomers of the H(3) receptor antagonist 5-fluoro-2-methyl-N-[2-methyl-4-(2-methyl[1,3']bipyrrolidinyl-1'-yl)phenyl]benzamide” (Bioorg Med Chem Lett, 2013).

Values after ≈ are worked out from the molar mass of the structure shown.

Series [1] can be described thus: Genotoxicity in micronucleus (unknown origin).
A further series concerns Salmonella typhimurium. Nature of the series: Mutagenic activity in Salmonella typhimurium by Ames test. The class given is toxicity, organism-based. To be noted: salmonella enterica subsp. enterica serovar typhimurium. (In the Ames test, an excess of revertant colonies over the control signals mutagenicity.)
Series [2] concerns the target Voltage-gated inwardly rectifying potassium channel KCNH2 (Homo sapiens, UniProt Q12809). Description: Inhibition of human ERG transfected in CHO cells by patch clamp assay. The class given is cell-based. Put shortly:
(§1)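 Whole-cell patch clamp on CHO cells stably transfected with the human ERG gene.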
Background: The patch-clamp technique gives a direct electrical read-out from membranes.

For series [3], the target named is T1, hERG (KCNH2) (Homo sapiens, UniProt Q12809). Nature of the series: Inhibition of human ERG transfected in CHO cells at 10 uM by patch clamp assay relative to control. To be noted: CHO cells transfected with human ERG. The class given is cell-based. Put shortly: as §1
For series [4], the target named is T1, hERG (KCNH2). Description: Inhibition of human ERG transfected in CHO cells at 1 uM by patch clamp assay relative to control. The class given is cell-based. To be noted: CHO cells transfected with human ERG. A digest of the protocol: as §1
A further series deals with Cytochrome P450 3A4 (Homo sapiens, UniProt P08684). Description: Inhibition of CYP3A4 (unknown origin). Format: ADME.
A further series has as its target Cytochrome P450 2C19 (Homo sapiens, UniProt P33261). Nature of the series: Inhibition of CYP2C19 (unknown origin). Format: ADME.
The target of the next series is Cytochrome P450 2D6 (Homo sapiens, UniProt P10635). Description: Inhibition of CYP2D6 (unknown origin). The class given is ADME.
A further series has as its target Cytochrome P450 2C9 (Homo sapiens, UniProt P11712). Nature of the series: Inhibition of CYP2C9 (unknown origin). The class given is ADME.
The target of a further series is T2, Cytochrome P450 2B6 (Homo sapiens, UniProt P20813).
T2 sequence (P20813 whole entry): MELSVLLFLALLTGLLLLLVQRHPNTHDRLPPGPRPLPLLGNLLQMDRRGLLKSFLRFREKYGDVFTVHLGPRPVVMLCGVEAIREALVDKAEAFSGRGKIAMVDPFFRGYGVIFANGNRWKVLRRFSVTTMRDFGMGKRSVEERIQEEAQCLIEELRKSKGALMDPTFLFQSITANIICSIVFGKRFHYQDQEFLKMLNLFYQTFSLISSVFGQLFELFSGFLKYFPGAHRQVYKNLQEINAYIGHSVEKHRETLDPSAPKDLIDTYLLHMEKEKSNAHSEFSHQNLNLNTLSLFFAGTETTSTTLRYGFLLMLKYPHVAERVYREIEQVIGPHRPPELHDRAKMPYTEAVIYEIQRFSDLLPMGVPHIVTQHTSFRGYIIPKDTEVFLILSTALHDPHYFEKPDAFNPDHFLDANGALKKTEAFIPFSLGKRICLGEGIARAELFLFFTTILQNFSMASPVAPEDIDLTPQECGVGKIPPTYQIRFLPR
Description: Inhibition of CYP2B6 (unknown origin). The class given is ADME.

The next series has as its target T3, Cytochrome P450 1A2 (Homo sapiens, UniProt P05177).
T3 sequence (P05177 whole entry): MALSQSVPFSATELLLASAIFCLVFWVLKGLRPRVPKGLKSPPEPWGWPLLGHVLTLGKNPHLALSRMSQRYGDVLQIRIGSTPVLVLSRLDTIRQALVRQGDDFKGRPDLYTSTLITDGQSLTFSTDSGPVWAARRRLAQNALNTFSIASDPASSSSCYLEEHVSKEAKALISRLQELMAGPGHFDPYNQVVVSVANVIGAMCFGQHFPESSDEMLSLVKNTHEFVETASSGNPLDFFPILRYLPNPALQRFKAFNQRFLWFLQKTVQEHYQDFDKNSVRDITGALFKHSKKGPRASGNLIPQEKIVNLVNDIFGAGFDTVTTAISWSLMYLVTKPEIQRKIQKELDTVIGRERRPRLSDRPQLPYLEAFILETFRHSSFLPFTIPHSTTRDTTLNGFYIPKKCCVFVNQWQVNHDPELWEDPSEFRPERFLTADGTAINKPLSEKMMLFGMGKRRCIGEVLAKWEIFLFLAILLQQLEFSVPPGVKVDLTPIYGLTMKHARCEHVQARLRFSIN
Description: Inhibition of CYP1A2 (unknown origin). The class given is ADME.

Series [5] can be described thus: Drug metabolism in rat liver microsomes at 5 uM after 20 mins. The class given is ADME, Microsome. To be noted: read-out: Drug metabolism. A digest of the protocol:
(§2)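 Substrate at 5 µM incubated at 37 °C for 20 min with in-house liver microsome preparations (human, mouse or rat). Reported as the percentage of parent compound metabolized.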
(Liver microsomes are vesicles of endoplasmic reticulum, rich in cytochrome P450 enzymes.)

A short description of series [6]: Drug metabolism in human liver microsomes at 5 uM after 20 mins. To be noted: read-out: Drug metabolism. The class given is ADME, Microsome. A digest of the protocol: as §2
Series [7] is described as follows: Drug metabolism in mouse liver microsomes at 5 uM after 20 mins. The class given is ADME, Microsome. To be noted: read-out: Drug metabolism. A digest of the protocol:
as §2

For series [8], the target named is Histamine H3 receptor (Rattus norvegicus, UniProt Q9QYN8). Nature of the series: Displacement of [3H]N-alpha-methylhistamine from recombinant rat histamine H3 receptor transfected in CHO cell membranes after 1 hr by scintillation counting analysis. On the set-up: species or system Membrane. Put shortly:
(§3)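 Radioligand displacement of [3H]N-α-methylhistamine using membranes from CHO cells stably transfected with recombinant human or rat H3 receptor. Ki is presented as a range of multiple experiments (n ≥ 3).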

Series [9] has as its target Histamine H3 receptor (Homo sapiens, UniProt Q9Y5N1). Nature of the series: Displacement of [3H]N-alpha-methylhistamine from recombinant human histamine H3 receptor transfected in CHO cell membranes after 1 hr by scintillation counting analysis. A digest of the protocol: as §3
A short description of series [10]: Partition coefficient, log P of the compound. Format: physicochemical. The following applies: octanol/water.
The nature of series [11]: Distribution coefficient, log D of the compound. Format: physicochemical. To be noted: octanol/water.
Series [12] is described as follows: Solubility of the compound in PBS buffer at pH 7.4. The class given is physicochemical. A digest of the protocol:
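Solubility measured in PBS at pH 7.4.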

T1 sequence (Q12809 whole entry): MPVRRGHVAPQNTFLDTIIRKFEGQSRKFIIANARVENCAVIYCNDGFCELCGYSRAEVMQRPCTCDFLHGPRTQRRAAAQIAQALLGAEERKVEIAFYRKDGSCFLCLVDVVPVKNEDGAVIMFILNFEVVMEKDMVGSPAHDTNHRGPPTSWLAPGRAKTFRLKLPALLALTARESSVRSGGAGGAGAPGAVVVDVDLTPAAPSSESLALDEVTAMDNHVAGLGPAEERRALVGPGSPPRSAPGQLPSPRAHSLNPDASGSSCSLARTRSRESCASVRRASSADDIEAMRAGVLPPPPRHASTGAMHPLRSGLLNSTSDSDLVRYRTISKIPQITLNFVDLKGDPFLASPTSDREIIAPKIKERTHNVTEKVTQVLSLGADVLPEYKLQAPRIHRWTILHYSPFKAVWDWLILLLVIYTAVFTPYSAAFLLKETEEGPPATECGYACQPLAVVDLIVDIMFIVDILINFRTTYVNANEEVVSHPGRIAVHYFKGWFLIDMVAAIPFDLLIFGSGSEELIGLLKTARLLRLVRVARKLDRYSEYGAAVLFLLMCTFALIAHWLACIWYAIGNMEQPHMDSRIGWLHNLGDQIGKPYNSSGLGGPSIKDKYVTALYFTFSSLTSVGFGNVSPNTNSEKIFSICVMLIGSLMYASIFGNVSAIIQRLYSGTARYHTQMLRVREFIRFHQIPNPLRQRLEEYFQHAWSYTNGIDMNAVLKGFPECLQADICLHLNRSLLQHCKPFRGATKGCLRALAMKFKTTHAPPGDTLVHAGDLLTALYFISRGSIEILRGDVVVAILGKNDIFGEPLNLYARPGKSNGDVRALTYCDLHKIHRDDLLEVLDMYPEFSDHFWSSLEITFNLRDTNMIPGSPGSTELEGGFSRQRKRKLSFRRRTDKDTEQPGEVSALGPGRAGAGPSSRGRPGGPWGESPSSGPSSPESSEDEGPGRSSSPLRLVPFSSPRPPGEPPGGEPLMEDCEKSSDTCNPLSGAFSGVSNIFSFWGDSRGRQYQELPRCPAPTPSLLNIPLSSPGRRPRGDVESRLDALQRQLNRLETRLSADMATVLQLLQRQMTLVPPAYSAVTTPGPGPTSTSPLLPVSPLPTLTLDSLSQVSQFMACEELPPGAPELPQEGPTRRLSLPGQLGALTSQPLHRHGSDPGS
Cytochrome P450 2C19, sequence (P33261 whole entry): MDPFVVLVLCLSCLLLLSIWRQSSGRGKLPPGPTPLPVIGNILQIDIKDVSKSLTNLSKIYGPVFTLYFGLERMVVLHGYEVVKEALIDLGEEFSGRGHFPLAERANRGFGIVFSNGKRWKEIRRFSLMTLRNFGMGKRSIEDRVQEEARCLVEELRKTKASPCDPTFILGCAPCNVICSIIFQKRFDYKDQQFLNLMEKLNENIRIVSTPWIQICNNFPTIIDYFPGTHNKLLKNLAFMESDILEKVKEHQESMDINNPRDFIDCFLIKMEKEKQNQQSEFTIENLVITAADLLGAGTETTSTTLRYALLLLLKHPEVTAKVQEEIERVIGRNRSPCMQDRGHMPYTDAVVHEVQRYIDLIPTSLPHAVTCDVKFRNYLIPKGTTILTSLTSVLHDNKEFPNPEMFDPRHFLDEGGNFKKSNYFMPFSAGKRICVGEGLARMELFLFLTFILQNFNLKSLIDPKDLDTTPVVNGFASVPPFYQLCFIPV
Histamine H3 receptor (Homo sapiens, UniProt Q9Y5N1), sequence (Q9Y5N1 whole entry): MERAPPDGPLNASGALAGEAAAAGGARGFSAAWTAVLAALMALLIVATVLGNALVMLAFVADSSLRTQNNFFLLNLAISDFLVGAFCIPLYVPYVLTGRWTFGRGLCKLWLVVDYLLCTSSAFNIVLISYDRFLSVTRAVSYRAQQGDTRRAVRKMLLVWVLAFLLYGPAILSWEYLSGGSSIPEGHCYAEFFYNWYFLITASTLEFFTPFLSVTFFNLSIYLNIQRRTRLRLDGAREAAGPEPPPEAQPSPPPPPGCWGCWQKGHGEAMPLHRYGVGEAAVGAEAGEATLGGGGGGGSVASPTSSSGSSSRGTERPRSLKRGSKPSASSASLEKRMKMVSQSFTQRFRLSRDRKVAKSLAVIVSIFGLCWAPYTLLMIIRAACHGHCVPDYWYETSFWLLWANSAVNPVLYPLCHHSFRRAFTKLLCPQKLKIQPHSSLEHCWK
Histamine H3 receptor (Rattus norvegicus, UniProt Q9QYN8), sequence (Q9QYN8 whole entry): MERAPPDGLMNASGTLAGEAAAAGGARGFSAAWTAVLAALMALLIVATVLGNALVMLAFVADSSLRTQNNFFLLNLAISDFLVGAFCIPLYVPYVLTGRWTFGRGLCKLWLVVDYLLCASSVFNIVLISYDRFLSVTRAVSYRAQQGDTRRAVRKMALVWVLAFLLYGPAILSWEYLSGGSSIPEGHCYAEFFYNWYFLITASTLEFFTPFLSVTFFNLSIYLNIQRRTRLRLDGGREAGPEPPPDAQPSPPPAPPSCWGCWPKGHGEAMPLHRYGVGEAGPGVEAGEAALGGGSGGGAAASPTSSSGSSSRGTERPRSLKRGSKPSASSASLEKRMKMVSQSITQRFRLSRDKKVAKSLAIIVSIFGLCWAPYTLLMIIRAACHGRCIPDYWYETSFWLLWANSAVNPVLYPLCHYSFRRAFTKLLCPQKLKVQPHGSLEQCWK
Cytochrome P450 2C9, sequence (P11712 whole entry): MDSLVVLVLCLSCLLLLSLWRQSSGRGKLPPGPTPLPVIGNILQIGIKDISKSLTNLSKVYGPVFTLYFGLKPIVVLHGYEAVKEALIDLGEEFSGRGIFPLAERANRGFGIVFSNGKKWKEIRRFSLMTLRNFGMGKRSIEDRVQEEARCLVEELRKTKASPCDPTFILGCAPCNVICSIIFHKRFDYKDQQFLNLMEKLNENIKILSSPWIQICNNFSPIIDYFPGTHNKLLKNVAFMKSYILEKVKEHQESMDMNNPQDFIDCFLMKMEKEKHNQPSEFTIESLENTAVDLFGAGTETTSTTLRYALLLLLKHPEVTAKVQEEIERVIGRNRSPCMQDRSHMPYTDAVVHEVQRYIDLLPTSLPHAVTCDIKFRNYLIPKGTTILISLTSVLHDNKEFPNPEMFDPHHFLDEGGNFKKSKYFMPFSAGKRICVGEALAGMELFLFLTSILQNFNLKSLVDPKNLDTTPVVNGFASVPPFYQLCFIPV
Cytochrome P450 2D6, sequence (P10635 whole entry): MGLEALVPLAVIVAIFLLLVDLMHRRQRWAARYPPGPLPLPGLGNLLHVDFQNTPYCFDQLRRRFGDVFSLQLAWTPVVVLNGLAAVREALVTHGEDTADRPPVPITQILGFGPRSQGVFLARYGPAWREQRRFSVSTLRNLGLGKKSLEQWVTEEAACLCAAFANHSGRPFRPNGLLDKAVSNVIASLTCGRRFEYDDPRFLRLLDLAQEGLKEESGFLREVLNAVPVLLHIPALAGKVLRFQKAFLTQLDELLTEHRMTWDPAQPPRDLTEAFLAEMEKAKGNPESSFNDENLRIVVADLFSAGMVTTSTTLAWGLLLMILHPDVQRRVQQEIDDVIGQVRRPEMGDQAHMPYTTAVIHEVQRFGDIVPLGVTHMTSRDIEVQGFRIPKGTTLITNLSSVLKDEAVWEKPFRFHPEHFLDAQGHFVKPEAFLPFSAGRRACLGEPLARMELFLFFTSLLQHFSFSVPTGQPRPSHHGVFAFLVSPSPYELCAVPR
Voltage-gated inwardly rectifying potassium channel KCNH2, sequence (Q12809 whole entry): as the sequence (Q12809 whole entry) above

As usually defined, the IC50 is the concentration at which inhibition is half-maximal. A lower IC50 goes with greater potency. One may read the inhibition as the change of the read-out against control, counted positive when it falls. Higher therefore signals a response far below the control. As a reminder, the Ki is a dissociation constant, usually derived from enzyme kinetics or from competition with a known ligand. In general, logP refers to the decadic logarithm of the partition coefficient of the neutral form, usually between octanol and water. A high value points to a more lipophilic compound. The logD is lipophilicity at a set pH, counting ionised and neutral species. Higher therefore signals a more lipophilic compound. One may read the solubility as how much of the substance goes into solution per volume. The low end stands for little dissolved substance, the high end for much dissolved substance. On to `Cc1cc(N2CC[C@@H](N3CCC[C@@H]3C)C2)ccc1NC(=O)c1cc(F)ccc1C`, for which the Activity result (in [1]; in the series on Salmonella typhimurium) was “Non-toxic” throughout. In addition, the IC50 was 1.8 µM in series [2]; above 30 µM against Cytochrome P450 3A4; above 30 µM against Cytochrome P450 2C19; above 30 µM at Cytochrome P450 2D6; above 30 µM at Cytochrome P450 2C9; above 30 µM against Cytochrome P450 2B6. This compound showed an IC50 against Cytochrome P450 1A2 above 30 µM. The inhibition at 10 µM at hERG (KCNH2) [3] was 88.6%. On hERG (KCNH2) [4], this compound returned an inhibition at 1 µM of 38.8%. Moreover, the results for the metabolised at 20 min, 5 µM in series [5], in series [6] and in series [7] were 36%, 5% and 20%, respectively. Also, the Ki turned out to be 0.011 µM at Histamine H3 receptor [8] and 0.018 µM on Histamine H3 receptor [9]. This compound gave a logP in series [10] of 3.55. Further, in [11], the logD was found to be 2.09. This compound also had a solubility in series [12] of 88.5 µg/mL (≈ 224 µM).
